# Screening results from PubChem.
# Furin inhibitor – inhibitors of human furin | P09958 | purified furin, fluorogenic substrate cleavage | inhibition, % at 20 µM or 30 µM | 220,000 compounds, 0.061% hits | AID 463115; in the data active = inhibition above about 25%
# NPY-Y1 PAM-ag – potentiates or activates human NPY-Y1 receptor; P25929; NPY-Y1 expressing cells, potentiator/agonist activation; activation, % at 3.6 µM; 220,000 compounds, 0.37% hits; AID 1304; in the data active = activation above about 33%, passing the limit was not always enough;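 note: cells stimulated with NPY at EC10 then isoproterenol at EC100; 0% = low agonist plus stimulus and 100% = saturating agonist plus stimulus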
# NPY-Y2 antag – blocks the human neuropeptide Y Y2 receptor; AID 793; NPY-Y2 expressing cells, antagonist mode; 140,000 compounds, 0.99% hits; P49146; inhibition, % at 2.7 µM; in the data active = inhibition above about 17%;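 note: 0% = vehicle with agonist challenge and 100% = reference antagonist with challenge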
# NPY-Y2 PAM-ag – human NPY-Y2 potentiation or agonism, primary screen; cells expressing NPY-Y2, potentiator/agonist read-out; activation, % at 3.6 µM; 220,000 compounds, 0.45% hits; AID 1359; in the data active = activation above about 27%;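 note: cells stimulated with NPY near EC25 plus isoproterenol at EC100; 0% = vehicle plus submaximal agonist and 100% = vehicle plus saturating agonist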
# NPY-Y1 antag – blocks the human neuropeptide Y Y1 receptor; P25929; HEK293-CNG Y1 cells, membrane potential fluorescence; NPY at EC95, then isoproterenol; inhibition, % at 3.6 µM; 200,000 compounds, 1% hits;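 active = inhibition above the campaign mean inhibition of all tested compounds plus 3 SD, cut at about 20% in these data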;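 note: 0% = DMSO wells given NPY plus isoproterenol and 100% = isoproterenol alone without NPY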
#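 Assay system: HEK293 Y1/CNG channel cell line; Doses: single compound dose of 3.6 µM, 0.4% DMSO; Timing: dye 3 h, compound 60 min room temperature, stimulation 45 min; Technique: Membrane-potential fluorescent dye readout; Measure: % inhibition of NPY effect.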
# Cl transport mod – KCC2 (human) Cl- transport modulation; B-score of Tl+ flux slope (higher = more flux/activation; lower = inhibition) at 10 µM; KCC2 cells, thallium flux FluoZin-2 fluorescence; 190,000 compounds, 2.2% hits; Q9H2X9;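 active = thallium flux slope and its plate-corrected score both differing from the plate sample mean at a set confidence after two filtering rounds, in either direction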;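 note: slope of fluorescence scaled to starting intensity during 10 to 20 s after thallium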
# * = called active by the depositor; i = inactive; nt = no result given. Shown are actives, neighbours in structure and some others; about 3.7% of the full set was active somewhere.
SMILES,Furin inhibitor,NPY-Y1 PAM-ag,NPY-Y2 antag,NPY-Y2 PAM-ag,NPY-Y1 antag,Cl transport mod
O=P(c1ccccc1)(c1ccccc1)c1nc(-c2ccc(Cl)cc2)oc1N1CCOCC1,-27,18,nt,13,4,-0.045
CCC(COC)NCc1cn(-c2ccc(OC)cc2)nc1-c1cccc(F)c1 (configuration not stated),-30,29,nt,8,2,0.46
Cc1ccc(-n2c(=S)[nH]c3sc4c(c3c2=O)CCc2ccccc2-4)cc1,-10,7,2,-7,2,9.1*
CCN(CC)c1ccc(C(=S)NCc2ccccc2)cc1,-17,7,nt,5,2,0.36
CC1CCC(NC(=O)CN2C(=O)C3CCCN3c3ncc(Cl)cc32)CC1 (configuration not stated),-1,-18,6,-11,29*,-0.12
Cc1ccc(S(=O)(=O)N2CCC(C(=O)N/N=C/c3cccnc3)CC2)cc1,-22,4,3,22,-2,-1.2
Cn1c(/C=N/Nc2nc3ccccc3[nH]2)nc2ccccc21,2,1,nt,2,1,-2
CCCOc1ccc(C(=O)NNC(=S)NC(=O)c2cc(-c3ccc(Cl)cc3)nc3ccccc23)cc1,-8,3,8,-5,5,1.2
Cc1cc2nc(-c3ccc(SCC(=O)NC(C)C)nc3)[nH]c2cc1C,-115,-2,nt,-9,6,-0.72
CC(Sc1nc(N)c2c3c(sc2n1)CSC(C)(C)C3)C(=O)Nc1ccccc1 (configuration not stated),-12,-12,53*,-16,22*,-1.3
COC(=O)[C@@]1(Cc2ccccc2)[C@H]2c3cc(C(=O)N4CCCC4)n(Cc4ccsc4Br)c3C[C@H]2CN1C(=O)c1ccccc1,-13,16,23*,1,49*,0.11
Cc1ccc(N2C(=O)N(CC(=O)C(C)(C)C)c3ccccc3S2(=O)=O)cc1,-20,-4,nt,0,3,0.098
O=C(Nc1cc(Cl)cc(Cl)c1)C(c1ccccc1)N1CCCCC1 (configuration not stated),-17,-32,20*,-3,30*,1.5
COc1ccccc1N(CCC#N)C(=O)CSc1nc(-c2ccccc2)cn1N,-25,12,0,14,5,1.1
CN(CC(O)COc1c(F)cc(Br)cc1F)C1CCCCC1 (configuration not stated),-18,-28,6,-10,13,-0.47
C/C(=N\NC(=S)Nc1cccc(C)c1)c1ccccc1,-9,-20,2,-6,13,7.4*
O=C(OCCN1C(=O)c2cccc3c(N4CCOCC4)ccc(c23)C1=O)c1ccccc1Cl,1,-39,24*,10,57*,i
N#Cc1c(N)nc(SCc2ccncc2)c(C#N)c1-c1cccs1,-5,-24,2,-25,-1,0.36
CN1CCc2c1nc1ccccc1c2N=C1CCCN1Cc1ccccc1,-33,-46,22*,-16,22*,0.52
COc1ccc(CCNCC(O)COc2cccc(Br)c2)cc1OC (configuration not stated),-25,105*,nt,82*,nt,-0.59
Cc1ccc(Nc2nc(-c3ccc(O)c(O)c3)cs2)nc1,-21,44*,nt,51*,-12,0.61
COc1ccc(CN(CCC(c2ccc(F)cc2)C2CCOC(C)(C)C2)C(=O)c2ccco2)cc1 (configuration not stated),-6,-35,20*,-19,22*,-1
O=C1c2ccccc2C(=O)c2c(NCCCN(CCO)CCO)cccc21,-18,53*,nt,39*,-13,-1.2
CC(=O)CSc1ncnc2sc3c(c12)CCC(C)C3 (configuration not stated),-8,-9,nt,-4,10,121*
CC(=O)c1sc(NC(=O)c2cccc(C)c2)nc1C,-2,8,nt,-4,-2,-0.64
SMILES,Furin inhibitor,NPY-Y1 PAM-ag,NPY-Y2 antag,NPY-Y2 PAM-ag,NPY-Y1 antag,Cl transport mod
O=C(N/N=C/c1ccc([N+](=O)[O-])s1)C(O)c1ccccc1 (configuration not stated),11,6,2,9,1,0.79
Cc1cc(-c2[nH]nc3c2C(c2ccc(Cl)cc2)C(C#N)=C(N)O3)c(C)s1 (configuration not stated),-17,-15,69*,-7,59*,-0.66
O=C(O)CCC(=O)c1ccc2c(c1)OCCO2,-19,-39,18*,-26,29*,nt
c1ccc(CCCCNCC2COc3ccccc3O2)cc1 (configuration not stated),-30,-4,nt,-19,20*,0.096
CC(=O)Nc1ccc(/C=N/NC(=O)CNC(=O)c2ccccc2)cc1,-22,3,nt,4,-1,0.63
Cc1ccc(S(=O)(=O)N2CCN(C(C)C(=O)Nc3ccccc3-c3ccccc3)CC2)cc1 (configuration not stated),-1,3,7,1,4,-0.077
COc1ccc(CNC(=O)CN2C(=O)C3CCCN3c3ncc(Cl)cc32)cc1 (configuration not stated),-20,-14,2,4,9,-0.63
COc1cc2c(cc1OC)-c1cc(NC3CCCCC3)nc(=O)n1CC2,-181,-45,12,-2,33*,nt
Cc1nc2c3cc(Cl)ccc3n(CCN3CCCCC3)c2s1,-8,-19,33*,-32,25*,-0.35
c1csc(CCNc2ncnc3sc4c(c23)CCC4)c1,-6,nt,nt,nt,nt,-4.5*
COc1ccc(NC(=O)C2CCCN2C(=O)Nc2ccccc2)cc1OC (configuration not stated),-11,-10,-2,1,1,-0.028
Cc1ccc(S(=O)(=O)N2CCN(C)CC2)cc1-c1nnc2c3ccccc3c(C)nn12,-21,-40,40*,-4,37*,nt
O=[N+]([O-])c1cc(Cl)ccc1N1CCN(c2cccc(C(F)(F)F)c2)CC1,-9,6,21*,-6,20*,-0.43
Cc1ccsc1/C=N/n1c(-c2ccccn2)n[nH]c1=S,5,-14,3,-2,9,0.73
CC(CCc1ccccc1)NC(=O)/C=C/c1ccccc1 (configuration not stated),-6,-22,13,-8,16,-1.4
COc1ccc(C(=O)C2CCCN(C(=O)C3=CCCC3)C2)c(C)c1 (configuration not stated),-25,-2,nt,5,1,1.6
O=C(Nc1ccccc1NC(=O)c1csnn1)c1csnn1,-4,2,nt,-5,0,-1.1
COc1ccc(N(C)S(=O)(=O)c2cccc(C(=O)NCc3ccc4c(c3)OCO4)c2)cc1,-16,-11,nt,8,2,nt
Cn1c(=O)c2c(ncn2CC(=O)N/N=C/C=C\c2ccccc2[N+](=O)[O-])n(C)c1=O,-12,11,nt,-3,nt,0.035
COC(=O)Cc1c[nH]c2cccc(OCC(O)CN(Cc3ccccc3)C(C)C)c12 (configuration not stated),-6,97*,4,90*,-14,1.2
